Laboratory results published in ChEMBL document CHEMBL3865828, “Total synthesis of 8-(6″-umbelliferyl)-apigenin and its analogs as anti-diabetic reagents” (2016).
Calls of active or inactive are those of the source. The calls are words filed in the database; no cut-off is given here.

Assays:
Assay type in all cases: functional
3T3-L1 [1] = experiment: Increase in glucose uptake in serum-starved mouse 3T3L1 adipocytes at 10 uM pretreated followed by glucose addition measured under basal condition by glucose oxidase peroxidase method
Method in brief: (§1)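 3T3-L1 adipocytes, used 8–10 days after differentiation (IBMX/dexamethasone/insulin for 48 h, then insulin for 2 days), were incubated with agents in KRH buffer. Glucose in KRH was measured at 0 h and 4 h by glucose oxidase–peroxidase kit, and the difference was taken as consumed glucose. Metformin was the positive control. Data are mean ± SEM of independent experiments.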

3T3-L1 [2] = experiment: Increase in 2-NBDG uptake in serum-starved mouse 3T3L1 adipocytes at 1 mM measured under basal condition by inverted fluorescence microscopy
Method in brief: (§2)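 Adipocytes from 3T3-L1 cells, differentiated 2 days post-confluence in DMEM with 0.5 mM IBMX, dexamethasone and insulin for 48 h, then 2 days in DMEM (10% FBS) with insulin alone. Used 8–10 days after differentiation start. After 1-h serum starvation, cells got agents in KRH for 0.5 h, then […] 2-NBDG for 1 h. They were washed 3× with KRH and imaged by inverted fluorescence microscopy. Metformin was the control.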

3T3-L1 [3] = experiment: Increase in glucose uptake in serum-starved mouse 3T3L1 adipocytes at 1 mmol/L pretreated followed by glucose addition measured under basal condition by glucose oxidase peroxidase method; method in brief: as §1
3T3-L1 [4] = experiment: Increase in 2-NBDG uptake in serum-starved mouse 3T3L1 adipocytes at 10 uM measured under basal condition by inverted fluorescence microscopy; method in brief: as §2

COc1cc2oc(=O)ccc2cc1-c1c(O)cc(O)c2c(=O)cc(-c3ccccc3)oc12
Activity (3T3-L1 [1]): Active

O=c1c(O)c(-c2ccc(O)c(O)c2)oc2cc(O)cc(O)c12
Activity (3T3-L1 [1]): Active

O=c1ccc2cc(-c3c(O)cc(O)c4c(=O)cc(-c5ccccc5)oc34)c(O)cc2o1
Activity (3T3-L1 [1]): Active

CN(C)C(=N)NC(=N)N
Activity (3T3-L1 [2]): Active
Activity (3T3-L1 [3]): Active

COc1cc2oc(=O)ccc2cc1-c1c(O)cc(O)c2c(=O)c(O)c(-c3ccc(O)c(O)c3)oc12
Activity (3T3-L1 [4]): Active
Activity (3T3-L1 [1]): Active

COc1cc2oc(=O)ccc2cc1-c1c(O)cc(O)c2c(=O)cc(-c3ccc(O)c(O)c3)oc12
Activity (3T3-L1 [4]): Active
Activity (3T3-L1 [1]): Active

COc1cc2oc(=O)ccc2cc1-c1c(O)cc(O)c2c(=O)cc(-c3ccc(O)cc3)oc12
Activity (3T3-L1 [4]): Active
Activity (3T3-L1 [1]): 57%

O=c1cc(-c2ccc(O)cc2)oc2cc(O)cc(O)c12
Activity (3T3-L1 [1]): Active

O=c1ccc2cc(-c3c(O)cc(O)c4c(=O)cc(-c5ccc(O)cc5)oc34)c(O)cc2o1
Activity (3T3-L1 [4]): Active
Activity (3T3-L1 [1]): 48%

O=c1cc(-c2ccccc2)oc2cc(O)cc(O)c12
Activity (3T3-L1 [1]): Active

O=c1cc(-c2ccc(O)c(O)c2)oc2cc(O)cc(O)c12
Activity (3T3-L1 [1]): Active
